Test results reported in ChEMBL document CHEMBL1154085, “Diamine-based human histamine H3 receptor antagonists: (4-aminobutyn-1-yl)benzylamines” (Eur J Med Chem, 2009).
Activity calls are given as the source filed them. No cut-off for these calls is given here.

Columns and labels:
Histamine H3 receptor [1] = molecular target: T1, Histamine H3 receptor (Homo sapiens, UniProt Q9Y5N1); assay: Displacement of [3H]N-alpha-methylhistamine from human histamine H3 receptor expressed in SK-N-MC cells; assay type: cell-based
Method in brief: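 Membranes prepared from SK-N-MC cells expressing human H3 receptor, homogenized in 50 mM Tris/5 mM EDTA, pH 7.4. Incubated with 0.8 nM [3H]-N-alpha-methylhistamine ± compound, 60 min, 25 °C. Filtration over polyethylenimine-treated glass fiber filters with four ice-cold washes. Nonspecific binding defined with 10 µM histamine.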

Histamine H3 receptor [2] = molecular target: T1, Histamine H3 receptor; assay: Antagonist activity at human histamine H3 receptor expressed in SK-N-MC cells assessed as inhibition of forskolin-stimulated cAMP accumulation treated 10 min before histamine challenge; assay type: functional, cell-based; settings: read-out: pA2 (converted)
Method in brief: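 SK-N-MC sublines stably carrying human H3 receptor plus a beta-galactosidase reporter driven by multiple cAMP responsive elements. Antagonist added 10 min before histamine; forskolin (5 µM final) 5 min after histamine; 6 h at 37 °C. Lysis, then chlorophenol red beta-D-galactopyranoside substrate, absorbance 570 nm. pA2 from Schild regression of rightward shifts in histamine curves; mean of at least three determinations.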

Rattus norvegicus [3] = assay: Ex vivo histamine H3 receptor occupancy in rat striatum at 30 mg/kg, po after 1 hr; assay type: functional
Method in brief: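 Ex vivo autoradiography in rat striatum, coronal sections, using [3H]-R-alpha-methylhistamine as radioligand. Oral dosing at 0.1, 0.3, 1, 3, 10 or 30 mg/kg; brains taken 1 h post-dose to measure H3 receptor occupancy.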

Histamine H3 receptor [4] = molecular target: T2, Histamine H3 receptor (Rattus norvegicus, UniProt Q9QYN8); assay: Displacement of [3H]N-alpha-methylhistamine from rat histamine H3 receptor expressed in SK-N-MC cells; assay type: cell-based
Method in brief: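 Membranes from homogenized SK-N-MC cells expressing the rat H3 receptor, in 50 mM Tris/5 mM EDTA pH 7.4. Incubated with 0.8 nM [3H]-Nα-methylhistamine ± compound for 60 min at 25 °C, then filtered and washed with ice-cold buffer. Nonspecific binding was defined with 10 μM histamine.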

Histamine H1 receptor = Histamine H1 receptor (Homo sapiens, UniProt P35367); assay: Displacement of […] from histamine H1 receptor expressed in SK-N-MC cells; assay type: cell-based
Histamine H4 receptor = Histamine H4 receptor (Homo sapiens, UniProt Q9H3N8); assay: Displacement of […] from histamine H4 receptor expressed in SK-N-MC cells; assay type: cell-based
hERG (KCNH2) [5] = molecular target: T3, hERG (KCNH2) (Homo sapiens, UniProt Q12809); assay: Inhibition of human ERG at 10 uM; settings: read-out: Activity
hERG (KCNH2) [6] = molecular target: T3, hERG (KCNH2); assay: Inhibition of human ERG at 3 uM; settings: read-out: Activity
Cytochrome P450 1A2 = molecular target: T4, Cytochrome P450 1A2 (Homo sapiens, UniProt P05177); assay: Inhibition of CPY1A2 at >40 uM
T4 sequence (P05177 whole entry): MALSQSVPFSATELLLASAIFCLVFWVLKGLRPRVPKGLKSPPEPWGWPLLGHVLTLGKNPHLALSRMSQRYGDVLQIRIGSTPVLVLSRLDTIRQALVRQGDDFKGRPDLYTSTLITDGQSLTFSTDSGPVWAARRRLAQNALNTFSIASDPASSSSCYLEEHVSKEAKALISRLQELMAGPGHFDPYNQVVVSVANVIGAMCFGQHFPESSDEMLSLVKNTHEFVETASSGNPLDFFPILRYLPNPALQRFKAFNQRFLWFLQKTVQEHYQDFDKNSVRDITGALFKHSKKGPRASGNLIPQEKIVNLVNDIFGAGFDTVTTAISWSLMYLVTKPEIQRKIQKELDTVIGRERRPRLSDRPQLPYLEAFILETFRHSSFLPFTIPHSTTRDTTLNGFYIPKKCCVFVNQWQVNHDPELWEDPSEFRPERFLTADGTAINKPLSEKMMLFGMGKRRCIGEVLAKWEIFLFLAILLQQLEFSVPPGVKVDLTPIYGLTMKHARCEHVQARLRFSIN

Cytochrome P450 2C9 = Cytochrome P450 2C9 (Homo sapiens, UniProt P11712); assay: Inhibition of CPY2C9 at >40 uM
Rattus norvegicus [7] = assay: Wake promoting activity in Sprague-Dawley rat assessed as decrease in non-rapid eye movement sleep at 10 mg/kg, sc; assay type: functional, organism-based; parameters: dose 10 mg/kg
Method in brief: (§1)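 Male adult Sprague-Dawley rats chronically implanted with EEG/EMG electrodes, given 10 mg/kg s.c. or saline vehicle 2 h after light-phase onset. Recording for 8 h, visually scored in 10 s epochs as wake, NREM or REM. Time per 1 h interval as % of recording time; n = 5 animals; vehicle vs compound by paired t-test.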

Cytochrome P450 2C19 = Cytochrome P450 2C19 (Homo sapiens, UniProt P33261); assay: Inhibition of CPY2C19 at >40 uM
Cytochrome P450 2D6 = Cytochrome P450 2D6 (Homo sapiens, UniProt P10635); assay: Inhibition of CPY2D6 at >40 uM
Cytochrome P450 3A4 = Cytochrome P450 3A4 (Homo sapiens, UniProt P08684); assay: Inhibition of CPY3A4 at >40 uM
[8] = Oral bioavailability in rat; assay type: ADME, organism-based; settings: in vivo
Histamine H3 receptor [9] = molecular target: T2, Histamine H3 receptor; assay: Antagonist activity at rat H3 receptor expressed in SK-N-MC cells assessed as inhibition of forskolin-stimulated cAMP accumulation treated 10 min before histamine challenge; assay type: functional, cell-based; settings: read-out: pA2 (converted)
Rattus norvegicus [10] = assay: Wake promoting activity in Sprague-Dawley rat assessed as effect on rapid eye movement sleep at 10 mg/kg, sc; assay type: functional, organism-based; parameters: dose 10 mg/kg; method in brief: as §1
[11] = Half life in po dosed rat; assay type: ADME, organism-based; settings: in vivo

T1 sequence (Q9Y5N1 whole entry): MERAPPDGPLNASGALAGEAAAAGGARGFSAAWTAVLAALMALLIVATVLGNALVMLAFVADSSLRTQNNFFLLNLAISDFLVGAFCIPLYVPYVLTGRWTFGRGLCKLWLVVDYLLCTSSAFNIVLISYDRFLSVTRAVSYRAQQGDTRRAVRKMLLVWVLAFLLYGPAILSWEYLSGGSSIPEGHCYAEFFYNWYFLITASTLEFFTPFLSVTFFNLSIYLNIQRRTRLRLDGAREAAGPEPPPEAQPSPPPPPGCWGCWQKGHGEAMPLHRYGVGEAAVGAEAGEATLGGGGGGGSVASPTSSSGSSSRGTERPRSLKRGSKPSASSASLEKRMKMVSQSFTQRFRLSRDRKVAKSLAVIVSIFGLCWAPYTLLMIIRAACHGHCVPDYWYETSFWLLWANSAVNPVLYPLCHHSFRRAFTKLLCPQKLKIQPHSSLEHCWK
T3 sequence (Q12809 whole entry): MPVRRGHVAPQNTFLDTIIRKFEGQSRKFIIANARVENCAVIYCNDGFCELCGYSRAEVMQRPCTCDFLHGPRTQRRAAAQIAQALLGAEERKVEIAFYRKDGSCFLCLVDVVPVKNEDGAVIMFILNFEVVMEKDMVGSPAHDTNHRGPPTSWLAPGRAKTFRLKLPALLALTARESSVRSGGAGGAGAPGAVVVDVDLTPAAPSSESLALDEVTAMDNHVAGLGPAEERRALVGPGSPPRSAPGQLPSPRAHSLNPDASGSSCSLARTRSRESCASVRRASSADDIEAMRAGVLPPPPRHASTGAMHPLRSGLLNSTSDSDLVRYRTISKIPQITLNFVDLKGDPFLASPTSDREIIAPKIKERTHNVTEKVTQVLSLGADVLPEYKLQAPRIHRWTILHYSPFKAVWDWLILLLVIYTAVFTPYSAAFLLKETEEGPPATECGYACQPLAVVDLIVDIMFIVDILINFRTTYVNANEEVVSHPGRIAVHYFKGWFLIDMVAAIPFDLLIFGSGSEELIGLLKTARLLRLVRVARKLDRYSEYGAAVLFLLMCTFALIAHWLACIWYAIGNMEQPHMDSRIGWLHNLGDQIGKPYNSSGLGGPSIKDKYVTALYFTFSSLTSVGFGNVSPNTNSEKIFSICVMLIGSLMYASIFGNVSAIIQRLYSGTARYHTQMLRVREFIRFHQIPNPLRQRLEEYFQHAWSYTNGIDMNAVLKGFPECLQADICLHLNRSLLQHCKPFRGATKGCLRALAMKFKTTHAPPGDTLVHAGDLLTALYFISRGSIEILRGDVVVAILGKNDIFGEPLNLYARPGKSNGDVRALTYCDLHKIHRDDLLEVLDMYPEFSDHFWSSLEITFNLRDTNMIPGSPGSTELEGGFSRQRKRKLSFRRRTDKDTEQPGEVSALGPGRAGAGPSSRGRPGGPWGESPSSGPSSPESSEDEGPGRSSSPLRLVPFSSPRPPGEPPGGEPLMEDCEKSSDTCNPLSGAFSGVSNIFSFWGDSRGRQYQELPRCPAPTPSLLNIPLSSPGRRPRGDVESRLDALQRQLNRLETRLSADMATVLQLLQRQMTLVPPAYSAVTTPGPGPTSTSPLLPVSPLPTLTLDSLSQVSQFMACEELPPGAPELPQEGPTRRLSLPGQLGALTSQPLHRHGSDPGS
T2 sequence (Q9QYN8 whole entry): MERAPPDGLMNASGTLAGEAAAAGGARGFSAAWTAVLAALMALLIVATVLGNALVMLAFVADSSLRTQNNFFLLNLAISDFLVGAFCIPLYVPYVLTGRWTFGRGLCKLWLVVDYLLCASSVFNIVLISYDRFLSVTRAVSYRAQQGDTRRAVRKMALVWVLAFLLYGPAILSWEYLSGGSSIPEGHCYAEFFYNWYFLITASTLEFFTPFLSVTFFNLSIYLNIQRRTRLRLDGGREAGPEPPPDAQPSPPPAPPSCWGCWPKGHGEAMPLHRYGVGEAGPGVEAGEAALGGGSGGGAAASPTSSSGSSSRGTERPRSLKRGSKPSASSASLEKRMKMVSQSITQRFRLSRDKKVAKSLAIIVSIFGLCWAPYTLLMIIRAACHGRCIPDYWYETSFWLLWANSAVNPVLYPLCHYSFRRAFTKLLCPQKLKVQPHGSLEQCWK
Sequence of Cytochrome P450 2C9 (P11712 whole entry): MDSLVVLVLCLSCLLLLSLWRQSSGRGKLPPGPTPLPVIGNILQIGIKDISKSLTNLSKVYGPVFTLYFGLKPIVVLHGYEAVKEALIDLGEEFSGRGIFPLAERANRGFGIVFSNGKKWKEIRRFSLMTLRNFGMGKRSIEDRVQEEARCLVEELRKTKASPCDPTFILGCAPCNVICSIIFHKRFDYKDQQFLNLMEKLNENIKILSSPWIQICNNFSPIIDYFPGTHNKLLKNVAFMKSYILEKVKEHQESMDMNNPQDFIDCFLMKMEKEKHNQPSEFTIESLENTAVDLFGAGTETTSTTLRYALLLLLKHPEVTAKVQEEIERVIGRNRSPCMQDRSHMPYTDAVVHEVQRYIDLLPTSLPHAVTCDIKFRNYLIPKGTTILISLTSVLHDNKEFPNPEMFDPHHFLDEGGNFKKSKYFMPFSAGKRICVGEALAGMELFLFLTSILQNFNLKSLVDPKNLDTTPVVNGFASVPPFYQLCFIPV
Sequence of Cytochrome P450 2C19 (P33261 whole entry): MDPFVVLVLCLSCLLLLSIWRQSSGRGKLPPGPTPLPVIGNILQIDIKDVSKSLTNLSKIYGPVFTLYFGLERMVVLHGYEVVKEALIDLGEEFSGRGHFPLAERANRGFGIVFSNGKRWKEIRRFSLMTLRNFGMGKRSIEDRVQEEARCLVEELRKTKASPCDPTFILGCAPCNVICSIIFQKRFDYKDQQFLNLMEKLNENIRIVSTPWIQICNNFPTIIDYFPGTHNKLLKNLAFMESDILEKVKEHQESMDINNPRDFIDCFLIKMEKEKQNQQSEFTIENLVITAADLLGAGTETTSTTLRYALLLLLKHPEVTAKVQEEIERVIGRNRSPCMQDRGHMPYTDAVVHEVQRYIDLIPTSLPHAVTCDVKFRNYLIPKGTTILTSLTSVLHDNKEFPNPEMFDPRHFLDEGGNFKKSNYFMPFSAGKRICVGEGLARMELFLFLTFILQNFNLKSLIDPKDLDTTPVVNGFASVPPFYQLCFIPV
Sequence of Cytochrome P450 3A4 (P08684 whole entry): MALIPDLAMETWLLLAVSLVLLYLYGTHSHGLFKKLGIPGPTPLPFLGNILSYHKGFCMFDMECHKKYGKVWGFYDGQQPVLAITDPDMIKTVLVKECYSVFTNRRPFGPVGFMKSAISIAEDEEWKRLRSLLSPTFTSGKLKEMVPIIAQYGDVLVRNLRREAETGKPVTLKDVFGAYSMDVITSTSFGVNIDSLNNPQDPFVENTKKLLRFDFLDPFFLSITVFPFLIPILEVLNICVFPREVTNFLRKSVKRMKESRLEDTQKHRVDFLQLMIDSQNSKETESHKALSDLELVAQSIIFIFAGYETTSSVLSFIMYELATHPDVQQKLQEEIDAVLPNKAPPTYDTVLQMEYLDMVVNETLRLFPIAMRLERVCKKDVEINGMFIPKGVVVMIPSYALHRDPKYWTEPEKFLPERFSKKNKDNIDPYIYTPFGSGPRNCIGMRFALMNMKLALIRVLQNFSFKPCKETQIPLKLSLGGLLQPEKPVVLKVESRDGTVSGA
Sequence of Histamine H4 receptor (Q9H3N8 whole entry): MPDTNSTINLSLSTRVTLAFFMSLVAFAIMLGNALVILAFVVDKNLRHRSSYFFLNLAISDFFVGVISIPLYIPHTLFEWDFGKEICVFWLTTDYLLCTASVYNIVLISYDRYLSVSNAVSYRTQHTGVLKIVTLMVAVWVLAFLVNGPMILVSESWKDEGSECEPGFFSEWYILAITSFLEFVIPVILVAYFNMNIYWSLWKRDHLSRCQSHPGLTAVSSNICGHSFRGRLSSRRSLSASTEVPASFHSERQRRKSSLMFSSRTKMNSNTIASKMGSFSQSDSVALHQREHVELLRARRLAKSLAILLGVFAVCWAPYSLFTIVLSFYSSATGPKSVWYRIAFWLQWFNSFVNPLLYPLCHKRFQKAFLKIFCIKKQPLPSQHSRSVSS
Sequence of Cytochrome P450 2D6 (P10635 whole entry): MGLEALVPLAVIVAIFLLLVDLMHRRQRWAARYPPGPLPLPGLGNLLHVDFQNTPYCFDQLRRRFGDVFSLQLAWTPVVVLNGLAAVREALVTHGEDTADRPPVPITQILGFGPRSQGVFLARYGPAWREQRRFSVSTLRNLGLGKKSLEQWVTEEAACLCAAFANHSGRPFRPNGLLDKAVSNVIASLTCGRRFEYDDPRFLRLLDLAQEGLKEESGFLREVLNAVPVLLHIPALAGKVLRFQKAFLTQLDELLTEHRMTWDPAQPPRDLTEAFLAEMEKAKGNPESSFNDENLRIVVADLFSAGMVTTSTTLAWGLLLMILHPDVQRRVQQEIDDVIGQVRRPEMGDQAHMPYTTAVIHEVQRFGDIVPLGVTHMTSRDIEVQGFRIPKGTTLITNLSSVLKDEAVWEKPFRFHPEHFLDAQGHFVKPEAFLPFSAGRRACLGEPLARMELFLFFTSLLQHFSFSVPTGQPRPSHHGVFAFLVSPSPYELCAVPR
Sequence of Histamine H1 receptor (P35367 whole entry): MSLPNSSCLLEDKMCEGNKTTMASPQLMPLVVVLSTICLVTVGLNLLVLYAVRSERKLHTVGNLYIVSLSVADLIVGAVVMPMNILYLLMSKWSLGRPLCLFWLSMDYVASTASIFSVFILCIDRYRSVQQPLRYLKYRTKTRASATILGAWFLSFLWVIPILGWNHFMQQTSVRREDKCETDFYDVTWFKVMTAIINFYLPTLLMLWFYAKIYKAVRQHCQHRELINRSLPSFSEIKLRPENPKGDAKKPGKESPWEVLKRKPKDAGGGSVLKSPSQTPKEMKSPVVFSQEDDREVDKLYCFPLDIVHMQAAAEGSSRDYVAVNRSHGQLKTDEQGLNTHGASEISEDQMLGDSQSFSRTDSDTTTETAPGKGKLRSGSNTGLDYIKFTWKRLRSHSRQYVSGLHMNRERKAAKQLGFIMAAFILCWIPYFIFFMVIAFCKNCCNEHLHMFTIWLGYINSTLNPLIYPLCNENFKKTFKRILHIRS

Structure (SMILES)	Ki (Histamine H3 receptor [1])	other results
CN1CCN(Cc2cccc(C#CCCN3CCCCC3)c2)CC1	0.724 nM	
C(#Cc1ccc(CN2CCCCC2)cc1)CCN1CCCCC1	0.513 nM	Kb (Histamine H3 receptor [2]): 0.148 nM
CN1CCN(CCC#Cc2ccc(CN3CCCCC3)cc2)CC1	5.25 nM	
NC(=O)C1CCN(Cc2ccc(C#CCCN3CCCCC3)cc2)CC1	0.759 nM	
C(#Cc1ccc(CN2CCC(Cc3ccccc3)CC2)cc1)CCN1CCCCC1	3.47 nM	
C(#Cc1ccccc1CN1CCCCC1)CCN1CCCCC1	83.2 nM	
OC1CCN(Cc2ccc(C#CCCN3CCCCC3)cc2)CC1	0.891 nM	
NC(=O)C1CCN(Cc2cccc(C#CCCN3CCCCC3)c2)CC1	0.55 nM	
C(#Cc1cccc(CN2CCCCC2)c1)CCN1CCOCC1	14.5 nM	
CN(C)Cc1ccc(C#CCCN2CCCCC2)cc1	0.912 nM	
C(#Cc1cccc(CN2CCOCC2)c1)CCN1CCCCC1		ED50 (Rattus norvegicus [3]): 6.5 mg/kg; Ki (Histamine H3 receptor [4]): 7.08 nM; Ki (Histamine H1 receptor): > 10000 nM; Ki (Histamine H4 receptor): > 10000 nM; inhibition at 10 µM (hERG (KCNH2) [5]): 13.7%; inhibition at 3 µM (hERG (KCNH2) [6]): 8.3%; inhibition (INH) (Cytochrome P450 1A2): Not Active; inhibition (INH) (Cytochrome P450 2C9): Not Active; Activity (Rattus norvegicus [7]): Active; inhibition (INH) (Cytochrome P450 2C19): Not Active; inhibition (INH) (Cytochrome P450 2D6): Not Active; inhibition (INH) (Cytochrome P450 3A4): Not Active; bioavailability [8]: 11%; Kb (Histamine H3 receptor [9]): 4.68 nM; Activity (Rattus norvegicus [10]): inactive; half-life [11]: 1.5 h
C(#Cc1cccc(CN2CCCCC2)c1)CCN1CCCCC1	0.776 nM	Kb (Histamine H3 receptor [2]): 0.0813 nM
C(#Cc1ccc(CN2CCCCC2)cc1)CCN1CCCC1	0.676 nM	
CCN(CC)CCC#Cc1ccc(CN2CCCCC2)cc1	1.35 nM	
C(#Cc1ccc(CN2CCCCC2)cc1)CCN1CCOCC1	5.01 nM	
CC(C)N1CCN(Cc2ccc(C#CCCN3CCCCC3)cc2)CC1	0.871 nM	
C(#Cc1ccc(CN2CCOCC2)cc1)CCN1CCCCC1	1.74 nM	Kb (Histamine H3 receptor [2]): 3.24 nM
C(#Cc1cccc(CN2CCCC2)c1)CCN1CCCCC1	81.3 nM	
C(#Cc1ccc(CN2CCCCC2)cc1)CCN1CCSCC1	3.8 nM	
CN1CCN(Cc2ccc(C#CCCN3CCCCC3)cc2)CC1	0.977 nM	
C(#Cc1ccc(CN2CCN(Cc3ccccc3)CC2)cc1)CCN1CCCCC1	1.91 nM	
C(#Cc1ccc(CN2CCCC2)cc1)CCN1CCCCC1	0.617 nM	
